The source made the active and inactive calls. The rule behind the calls is not given here.
Columns and labels:
Assay type in all cases: functional, cell-based
U2OS [1] = experiment: Antitumor immunity against human U2OS cells expressing HMGBI-GFP fusion protein assessed as accumulation HMGBI-GFP fusion protein at 3 uM measured upto 24 hrs by live cell microscopic analysis
U2OS [2] = experiment: Antitumor immunity against human U2OS cells assessed as decrease in ATP by measuring reduction in quinacrine green fluorescence intensity at 3 uM pretreated for 24 hrs by live fluorescence microscopic analysis
U2OS [3] = experiment: Antitumor immunity against human U2OS cells expressing CALR-GFP fusion protein assessed as accumulation CALR-GFP fusion protein at 3 uM measured upto 24 hrs by live cell microscopic analysis
MCA-205 = experiment: Induction of B3Z T-cell activation cocultured with mouse MCA-205 cells expressing SL8 epitope assessed as increase in intron-derived SL8 antigen presentation at 2 to 10 uM measured after 18 hrs; settings: dose 2-10 µM
Method in brief: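 MCA205 cells transfected with YFP-Globin-SL8-intron plasmid (pCDNA3 empty-vector control). 24 h later, treated 18 h. Washed, then 5x10^4 cells co-cultured with 1x10^5 SL8/H-2Kb-specific B3Z CD8+ T-cell hybridoma for 18 h at 37 °C. Cells lysed, β-galactosidase read with 40 µM MUG substrate over 3 h at room temperature. Normalised to unspecific B3Z activation. At least three biological replicates, Student's t-test.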

Row | Compound | Activity (U2OS [1]) | Activity (U2OS [2]) | Activity (U2OS [3]) | Activity (MCA-205)
1 | O=C1c2c(O)ccc(O)c2C(=O)c2c(NCCNCCO)ccc(NCCNCCO)c21 | Active | Active | Active | –
2 | COc1cc(-c2ccc(=O)[nH]n2)ccc1OC(F)F | – | – | – | Active
